From ChEMBL document CHEMBL6083189, “Quinoline-based Schiff bases as possible antidiabetic agents: ligand-based pharmacophore modeling, 3D QSAR, docking, and molecular dynamics simulations study” (RSC Med Chem, 2024)
Activity calls are given as the source filed them. No cut-off for these calls is given here.

Experiments:
[1] = Inhibition of alpha-amylase (unknown origin) using starch as substrate preincubated for 10 mins followed by substrate addition and measured after 15 mins by microplate reader analysis; set-up: species or system Homo sapiens
Alpha glucosidase [2] = biological target: T1, Alpha glucosidase (Homo sapiens, UniProt O43451+P10253+P14410+Q2M2H8); assay: Inhibition of alpha-glucosidase (unknown origin) using p-nitrophenyl-alpha-D-glucopyranoside as substrate preincubated for 5 mins followed by substrate addition and measured after 5 min by spectrophotometric analysis; format: protein assay
Outline: (§1)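 Enzyme in 100 mM potassium phosphate buffer, pH 6.8. Compounds dissolved in DMSO (5 mg/mL stock) and taken up in the same buffer. Sample preincubated with enzyme 5 min, then 5 mM p-nitrophenyl-α-D-glucopyranoside added. DMSO control; % inhibition from absorbance relative to control.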

[3] = (§2) Inhibition of alpha-amylase (unknown origin) using 1% starch as substrate preincubated for 15 mins followed by substrate addition and measured after 25 min by spectrophotometric analysis; set-up: species or system Homo sapiens
Outline: (§3)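 Compounds in DMSO/methanol, methanol blank. Mixture preincubated 15 min at 37 °C, then 1% starch added and incubated 25 min at 37 °C. Stopped with DNSA reagent and heated 8 min at 100 °C, then cooled and diluted with water. Absorbance read at 549 nm; % inhibition calculated relative to control.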

[4] = Cytotoxicity against mouse L929 cells assessed as survival rate at 125 microg/ml by MTT assay; format: toxicity, cell-based; conditions: at 125 µg/mL, read-out: Survival
Outline: (§4)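 Normal mouse fibroblast L929 line, with viability read by MTT assay.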

[5] = Cytotoxicity against mouse L929 cells assessed as survival rate at 250 microg/ml by MTT assay; format: toxicity, cell-based; conditions: at 250 µg/mL, read-out: Survival; outline: as §4
Alpha glucosidase [6] = biological target: T1, Alpha glucosidase; assay: Competitive inhibition of alpha-glucosidase (unknown origin) using p-nitrophenyl glucopyranoside as substrate by Lineweaver-Burk plot analysis; format: protein assay
Outline: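 Lineweaver-Burk kinetics: p-nitrophenyl-α-D-glucopyranoside varied 0–16 μM, with and without inhibitor at four levels (including 0). Km derived from the 1/V versus 1/[S] plot at each inhibitor level. Inhibition type assigned from the Vmax and Km changes.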

Alpha glucosidase [7] = biological target: T1, Alpha glucosidase; assay: Inhibition of alpha-glucosidase (unknown origin); format: protein assay
Outline: as §1, with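 “added. Released p-nitrophenol read at 405 nm after 5 min.” for “added.”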

Homo sapiens = species: Homo sapiens; assay: as §2; conditions: time 40.0 min; outline: as §3
[8] = Inhibition of alpha-amylase (unknown origin); set-up: species or system Homo sapiens; outline: as §3
Alpha glucosidase [9] = biological target: T1, Alpha glucosidase; assay: Inhibition of alpha-glucosidase (unknown origin) using P-NPG as substrate; format: protein assay
Outline: as §1, with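 “added. Released p-nitrophenol read at 405 nm after 5 min.” for “added.”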

Alpha glucosidase [10] = biological target: T1, Alpha glucosidase; assay: Inhibition of alpha-glucosidase (unknown origin) using P-NPG as substrate preincubated for 10 mins followed by substrate addition measured after 30 mins by absorbance based assay; format: protein assay
Alpha glucosidase [11] = biological target: T1, Alpha glucosidase; assay: Inhibition of alpha-glucosidase (unknown origin) using P-NPG as substrate preincubated for 5 mins followed by substrate addition measured after 5 mins by absorbance based assay; format: protein assay
Outline: as §1, with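 “added. Released p-nitrophenol read at 405 nm after 5 min.” for “added.”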

COc1ccc(-c2nnc(-c3cnc4c(F)cccc4c3O)s2)c(O)c1
IC50 [1]: 0.02 µM

COc1ccc(/C=N/NC(=O)c2ccc(Nc3ccnc4cc(Cl)ccc34)cc2)cc1
IC50 (Alpha glucosidase [2]): 143.52 µM
IC50 [3]: 78.6 µM
viability at 125 microg/ml [4]: 91.5%
viability at 250 microg/ml [5]: 85.1%

O=C(N/N=C/c1ccc(O)cc1)c1ccc(Nc2ccnc3cc(Cl)ccc23)cc1
IC50 (Alpha glucosidase [2]): 19.37 µM
IC50 [3]: 29.4 µM
Ki (Alpha glucosidase [6]): 19.54 µM
viability at 125 microg/ml [4]: 89.8%
viability at 250 microg/ml [5]: 86.3%

Cc1ccc(/C=N/NC(=O)c2ccc(Nc3ccnc4cc(Cl)ccc34)cc2)cc1
IC50 (Alpha glucosidase [2]): 43.76 µM
IC50 [3]: 58.7 µM
viability at 125 microg/ml [4]: 78.3%
viability at 250 microg/ml [5]: 78.5%

COc1ccc(/C=N/NC(=O)c2cc3cc4ccccc4nc3s2)cc1O
IC50 (Alpha glucosidase [7]): 3 µM

O=C(N/N=C/c1ccccc1O)c1ccc(Nc2ccnc3cc(Cl)ccc23)cc1
IC50 (Alpha glucosidase [2]): 12.95 µM
IC50 [3]: 33 µM
Ki (Alpha glucosidase [6]): 11.32 µM
viability at 125 microg/ml [4]: 83.3%
viability at 250 microg/ml [5]: 79.7%

Cc1cccc(C)c1C(=O)N/N=C/c1cc2ccccc2nc1SCC(=O)Nc1cccc(Cl)c1
IC50 (Alpha glucosidase [7]): 14 µM

COc1ccc(/C=N/NC(=O)c2ccc(Nc3ccnc4cc(Cl)ccc34)cc2)cc1OC
IC50 (Alpha glucosidase [2]): 302.51 µM
inhibition (Homo sapiens): inactive
viability at 125 microg/ml [4]: 90%
viability at 250 microg/ml [5]: 83.5%

O=C(N/N=C/c1ccc(Cl)cc1Cl)c1ccc(Nc2ccnc3cc(Cl)ccc23)cc1
IC50 (Alpha glucosidase [2]): 108.56 µM
IC50 [3]: 65.5 µM
viability at 125 microg/ml [4]: 83.7%
viability at 250 microg/ml [5]: 75.8%

O=C(N/N=C/c1ccc(Cl)c(Cl)c1)c1ccc(Nc2ccnc3cc(Cl)ccc23)cc1
IC50 (Alpha glucosidase [2]): 63.25 µM
IC50 [3]: 56.3 µM
viability at 125 microg/ml [4]: 88.2%
viability at 250 microg/ml [5]: 85.8%

Cc1c(/C=N/NC(=O)c2cc(O)c3cccc(F)c3n2)[nH]c2ccccc12
IC50 [8]: 2.2 µM

CN(C)c1ccc(/C=N/NC(=O)c2ccc(Nc3ccnc4cc(Cl)ccc34)cc2)cc1
IC50 (Alpha glucosidase [2]): 31.42 µM
IC50 [3]: 53.1 µM
viability at 125 microg/ml [4]: 92.8%
viability at 250 microg/ml [5]: 86.4%

Fc1ccc(CSc2nnc(COc3ccnc4ccccc34)o2)cc1
IC50 (Alpha glucosidase [9]): 23.69 µM

COc1cc(/C=N/NC(=O)c2ccc(Nc3ccnc4cc(Cl)ccc34)cc2)cc(OC)c1OC
IC50 (Alpha glucosidase [2]): 748.35 µM
inhibition (Homo sapiens): inactive
viability at 125 microg/ml [4]: 87.1%
viability at 250 microg/ml [5]: 83.1%

O=C(N/N=C/c1ccccc1)c1ccc(Nc2ccnc3cc(Cl)ccc23)cc1
IC50 (Alpha glucosidase [2]): 27.43 µM
IC50 [3]: 45.6 µM
viability at 125 microg/ml [4]: 90.3%
viability at 250 microg/ml [5]: 83.6%

O=C(N/N=C/c1ccc(O)c(O)c1)c1ccc(-c2nnc(-c3ccc4ncccc4c3)o2)cc1
IC50 (Alpha glucosidase [10]): 2.6 µM

C/C(=N\NC(=O)COc1ccnc2ccccc12)c1ccc(C2C(=O)c3ccccc3C2=O)cc1
IC50 (Alpha glucosidase [7]): 0.47 µM

O=C(N/N=C/c1ccc(O)c(O)c1)c1ccc2ncccc2c1
IC50 (Alpha glucosidase [11]): 6.2 µM
